SMILES strings stand for the structures.

Data set [1] has as its system Mus musculus. Briefly: Toxicity in human H7402 cells xenografted mouse assessed as change in body weight at 60 mg/kg/day, po for 16 days. The class given is organism-based. The following applies: in vivo, 384 h. Put shortly: (§1)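 H7402 subcutaneous xenograft in male athymic nude mice, seven per group, started once tumors reached about 140 mm³. Compound given daily by gavage for 16 days; controls received an equal volume of PBS. Body weight recorded every three days, and toxicity monitored during treatment.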
(In general: Xenograft models place foreign cells or tissue in a host animal.)

In a further data set the target is Histone deacetylase 3 (Homo sapiens, UniProt O15379). Description: Inhibition of HDAC3 (unknown origin) using Boc-Lys (acetyl)-AMC as substrate preincubated for 30 mins before substrate addition measured after 20 mins by UV-vis spectrophotometer analysis.
Histone deacetylase 3, sequence (O15379 whole entry): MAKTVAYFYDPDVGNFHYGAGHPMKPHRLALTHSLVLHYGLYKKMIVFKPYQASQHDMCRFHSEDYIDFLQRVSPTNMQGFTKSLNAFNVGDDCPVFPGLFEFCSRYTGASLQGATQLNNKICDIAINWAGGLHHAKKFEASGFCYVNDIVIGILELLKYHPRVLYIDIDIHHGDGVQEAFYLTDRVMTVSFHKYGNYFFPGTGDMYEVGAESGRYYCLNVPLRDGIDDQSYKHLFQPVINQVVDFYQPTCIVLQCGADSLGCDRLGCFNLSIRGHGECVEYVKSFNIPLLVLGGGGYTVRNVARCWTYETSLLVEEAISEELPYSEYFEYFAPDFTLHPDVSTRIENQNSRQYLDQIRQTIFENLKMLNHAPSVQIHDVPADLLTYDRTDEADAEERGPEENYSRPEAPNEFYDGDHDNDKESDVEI
The test system of another data set is PC-3. Briefly: Antiproliferative activity against human PC3 cells after 48 hrs by MTT assay. The class given is functional, cell-based. The note with it: PC-3, 48 h. (In general: Formazan colour is commonly taken as a measure of viable cells.)
The nature of data set [2]: Antiproliferative activity against human KG1 cells after 48 hrs by MTT assay. The class given is functional, cell-based. The note with it: KG-1, 48 h.
Data set [3] is described as follows: Antiproliferative activity against human ES2 cells after 48 hrs by MTT assay. The class given is functional, cell-based. The following applies: ES-2, 48 h.
For a further data set, the system named is HEL. Briefly: Antiproliferative activity against human HEL cells after 48 hrs by MTT assay. The class given is functional, cell-based.
Another data set addresses Histone deacetylase 1 (Homo sapiens, UniProt Q13547). Description: Inhibition of HDAC1 (unknown origin) using Boc-Lys (acetyl)-AMC as substrate preincubated for 30 mins before substrate addition measured after 20 mins by UV-vis spectrophotometer analysis.
For another data set, the system named is MCF7. Briefly: Antiproliferative activity against human MCF7 cells after 48 hrs by MTT assay. The class given is functional, cell-based. The following applies: MCF7, 48 h.
The test system of a further data set is HCT-116. Description: Antiproliferative activity against human HCT116 cells after 48 hrs by MTT assay. The class given is functional, cell-based. The following applies: HCT-116, 48 h.
Data set [4] has as its target Histone deacetylase (HDAC1 and HDAC2) (Homo sapiens, UniProt Q13547+Q92769). Description: Inhibition of HDAC1/2 in human HeLa cell nuclear extract using Boc-Lys (acetyl)-AMC as substrate preincubated for 30 mins before substrate addition measured after 20 mins by UV-vis spectrophotometer analysis. The class given is cell-based.
Data set [5] deals with Mus musculus. Description: Toxicity in human H7402 cells xenografted mouse assessed as change in toxic effect at 60 mg/kg/day, po for 16 days. The class given is organism-based. The following applies: in vivo, 384 h. The gist of the method:
as §1

In another data set the test system is K562. Description: Antiproliferative activity against human K562 cells after 48 hrs by MTT assay. The class given is functional, cell-based. The note with it: K562, 48 h.
The next data set relates to MDA-MB-231. Description: Antiproliferative activity against human MDA-MB-231 cells after 48 hrs by MTT assay. The class given is functional, cell-based. The note with it: MDA-MB-231, 48 h.
The nature of data set [6]: Antiproliferative activity against human H7402 cells after 48 hrs by MTT assay. The class given is functional, cell-based. The note with it: H7402, 48 h. Put shortly: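 Cells kept in RPMI1640 with 10% FBS at 37 °C, 5% CO2. Seeded 5000 per well and allowed at least 4 h to settle, then exposed to a range of compound concentrations for 48 h. 1% MTT solution added for 4 h, formazan dissolved in DMSO over 15 min, OD read at 570 nm. Values are the mean of three experiments.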

The test system of the next data set is U-937. Briefly: Antiproliferative activity against human U937 cells after 48 hrs by MTT assay. The following applies: U-937, 48 h. The class given is functional, cell-based.
Another data set has as its system HeLa. Description: Antiproliferative activity against human HeLa cells after 48 hrs by MTT assay. The class given is functional, cell-based.
Data set [7] addresses T1, Protein deacetylase HDAC6 (Homo sapiens, UniProt Q9UBN7).
T1 sequence (Q9UBN7 whole entry): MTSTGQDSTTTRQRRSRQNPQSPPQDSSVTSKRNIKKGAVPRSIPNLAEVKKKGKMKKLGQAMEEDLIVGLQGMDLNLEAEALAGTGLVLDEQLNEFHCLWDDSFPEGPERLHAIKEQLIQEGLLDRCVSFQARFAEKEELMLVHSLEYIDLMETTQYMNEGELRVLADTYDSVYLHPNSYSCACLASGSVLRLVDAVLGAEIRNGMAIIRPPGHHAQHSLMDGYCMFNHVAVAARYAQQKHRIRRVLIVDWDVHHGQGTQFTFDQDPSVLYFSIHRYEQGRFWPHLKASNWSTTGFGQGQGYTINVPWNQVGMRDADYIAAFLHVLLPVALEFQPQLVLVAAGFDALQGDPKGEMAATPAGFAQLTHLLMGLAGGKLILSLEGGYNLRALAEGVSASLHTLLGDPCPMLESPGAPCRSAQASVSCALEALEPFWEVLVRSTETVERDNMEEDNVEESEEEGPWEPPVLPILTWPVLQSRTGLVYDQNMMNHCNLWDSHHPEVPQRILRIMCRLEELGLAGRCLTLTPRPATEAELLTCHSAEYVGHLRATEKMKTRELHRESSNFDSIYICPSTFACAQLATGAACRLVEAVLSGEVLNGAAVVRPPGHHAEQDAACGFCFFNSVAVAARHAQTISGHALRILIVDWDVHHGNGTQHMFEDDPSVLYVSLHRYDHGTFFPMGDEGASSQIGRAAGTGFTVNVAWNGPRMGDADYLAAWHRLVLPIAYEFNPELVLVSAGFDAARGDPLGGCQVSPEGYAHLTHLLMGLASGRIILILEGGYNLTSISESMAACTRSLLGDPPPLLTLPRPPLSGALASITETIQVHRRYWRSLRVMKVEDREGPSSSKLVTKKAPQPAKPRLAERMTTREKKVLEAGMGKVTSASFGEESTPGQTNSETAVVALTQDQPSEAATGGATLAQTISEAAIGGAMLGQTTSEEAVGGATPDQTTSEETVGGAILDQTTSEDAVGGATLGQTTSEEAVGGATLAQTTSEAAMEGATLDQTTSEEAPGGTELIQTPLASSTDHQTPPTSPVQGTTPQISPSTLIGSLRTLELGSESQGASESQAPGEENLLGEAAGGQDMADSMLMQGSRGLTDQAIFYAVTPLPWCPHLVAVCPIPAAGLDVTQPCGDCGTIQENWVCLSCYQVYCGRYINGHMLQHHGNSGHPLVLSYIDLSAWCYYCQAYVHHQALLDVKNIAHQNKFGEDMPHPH
Description: Inhibition of HDAC6 (unknown origin) using Boc-Lys (acetyl)-AMC as substrate preincubated for 30 mins before substrate addition measured after 20 mins by UV-vis spectrophotometer analysis.

Data set [8] in a line: Antiproliferative activity against human 3AO cells after 48 hrs by MTT assay. The class given is functional, cell-based.
The nature of data set [9]: Antitumor activity against human H7402 cells xenografted in mouse assessed as tumor increment ratio at 60 mg/kg/day, po for 16 days relative to control. The class given is functional. The gist of the method:
(§2)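 Male athymic nude mice, 4-6 weeks old, inoculated subcutaneously in the right axilla with 6.88×10^7 H7402 cells. After 8 days, at about 140 mm³ mean tumor volume, mice were randomized to groups of seven. Daily gavage for 16 days; controls received an equal volume of PBS. Tumors were measured by caliper every three days, V=ab²/2. T/C% = treated RTV/control RTV, where RTV = Vt/V0. Two-tailed t test.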

Data set [10] is described as follows: Antitumor activity against human H7402 cells xenografted in mouse assessed as tumor increment ratio at 100 mg/kg/day, po for 16 days relative to control. The class given is functional. The gist of the method: as §2
The test system of data set [11] is Mus musculus. Description: Toxicity in human H7402 cells xenografted mouse assessed as change in body weight at 100 mg/kg/day, po for 16 days. The class given is organism-based. The note with it: in vivo, 384 h. Put shortly: as §1
In data set [12] the test system is Mus musculus. Briefly: Toxicity in human H7402 cells xenografted mouse assessed as change in toxic effect at 100 mg/kg/day, po for 16 days. The class given is organism-based. The following applies: in vivo, 384 h. Put shortly:
as §1

Histone deacetylase 1, sequence (Q13547 whole entry): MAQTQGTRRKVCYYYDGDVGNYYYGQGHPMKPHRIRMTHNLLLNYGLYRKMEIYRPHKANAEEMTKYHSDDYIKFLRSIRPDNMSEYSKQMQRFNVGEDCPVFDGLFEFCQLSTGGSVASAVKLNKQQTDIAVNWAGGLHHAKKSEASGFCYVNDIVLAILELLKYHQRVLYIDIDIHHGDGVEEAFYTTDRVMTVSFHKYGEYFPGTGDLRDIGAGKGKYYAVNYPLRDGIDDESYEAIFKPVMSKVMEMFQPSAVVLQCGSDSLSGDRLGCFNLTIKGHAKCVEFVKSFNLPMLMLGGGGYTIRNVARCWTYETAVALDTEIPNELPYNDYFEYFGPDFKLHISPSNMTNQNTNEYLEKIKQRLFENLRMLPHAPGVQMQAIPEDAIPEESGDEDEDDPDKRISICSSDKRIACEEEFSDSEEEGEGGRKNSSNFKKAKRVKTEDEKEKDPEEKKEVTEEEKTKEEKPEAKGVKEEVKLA

`O=C(CCN1C(=O)C2(OCCCO2)c2cc(Br)ccc21)Nc1ccc(C(=O)NO)cc1`: the Activity entry in the data set on Mus musculus [1] and in the data set with Mus musculus [5] was “Non-toxic” in each case. For the same compound, the IC50 at Histone deacetylase 3 stood at 0.025 µM; in the data set on PC-3, 1.91 µM; in [2], 0.32 µM; in data set [3], 2.8 µM; with HEL, 0.33 µM; at Histone deacetylase 1, 0.201 µM. In addition, the IC50 in the data set on MCF7 is 52.6 µM; in the data set on HCT-116 it was 1.26 µM; in data set [4] it was 0.01013 µM; in the data set with K562, 0.18 µM; in the data set with MDA-MB-231, 101 µM; in data set [6], 5.33 µM. Further, the IC50 in the data set with U-937 is 0.14 µM; in the data set with HeLa, 2.79 µM; in data set [7], 0.126 µM; in data set [8], 3.25 µM. In data set [9], the T/C was determined as 62.5%.

Take `O=C(CCCCCCC(=O)Nc1ccccc1)NO` [VORINOSTAT]: in data set [10], the T/C is on record as 75.53%. The Activity result in the data set with Mus musculus [11] and in the data set with Mus musculus [12] was “Non-toxic” in each case. For the same compound, half-maximal inhibition in data set [6] (IC50) required 10.1 µM.

A word on the IC50: it is the midpoint of a concentration-inhibition curve. As usually defined, the T/C is the result in the treated group divided by that in the control group, in per cent.

These data come from ChEMBL document CHEMBL3593221, “Design, synthesis and preliminary biological evaluation of indoline-2,3-dione derivatives as novel HDAC inhibitors” (Bioorg Med Chem, 2015).
